GalR3 antag: GalR3 antagonists in HEK293 cells, primary screen, cell-based, fluorescence readout; HEK293 GalR3-CNG cAMP membrane potential fluorescence; galR3 body fused to GalR1 C-terminus; inhibition, % at 3 µM; 360,000 compounds, 0.44% hits; Galanin receptor type 3 (Homo sapiens), O60755; AID 651719, 2012;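 active = inhibition above the screen-wide average plus 3 SD, cut at about 13% in these data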;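 note: forskolin and galanin both at EC90 stimulate the cells; cAMP rise reported by CNG channel membrane potential dye signal; 0% = forskolin plus galanin with DMSO and 100% = forskolin alone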
OX1R antag-1: OX1R (HCRTR1) antagonists, primary screen, fluorescence, CHO/OX1R cells, Fluo-8 calcium, orexin A. inhibition, % at 5 µM. Fluo-8 calcium fluorescence. Orexin/Hypocretin receptor type 1 (Homo sapiens), O43613. 330,000 compounds, 0.43% hits;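 active = inhibition above its plate's threshold, mean inhibition of all tested compounds on the plate plus 3 SD, cut at about 37% in these data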;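 note: 0% = orexin A challenge wells and 100% = SB-334867-A antagonist wells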
Target sequence (O43613 whole entry, looked up): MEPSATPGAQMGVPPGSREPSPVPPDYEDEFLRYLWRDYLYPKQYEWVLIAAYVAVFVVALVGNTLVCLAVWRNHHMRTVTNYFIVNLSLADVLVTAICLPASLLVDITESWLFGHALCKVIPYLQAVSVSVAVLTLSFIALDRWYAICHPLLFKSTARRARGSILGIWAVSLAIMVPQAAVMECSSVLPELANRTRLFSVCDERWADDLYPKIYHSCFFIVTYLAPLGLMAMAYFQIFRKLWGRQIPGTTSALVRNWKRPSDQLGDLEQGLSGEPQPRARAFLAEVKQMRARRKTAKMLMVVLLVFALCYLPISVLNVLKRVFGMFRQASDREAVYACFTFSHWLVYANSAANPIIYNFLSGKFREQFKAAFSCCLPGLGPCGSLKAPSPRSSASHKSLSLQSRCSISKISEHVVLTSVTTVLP
OX1R antag-2: antagonists of human orexin 1 receptor (OX1R) | Orexin/Hypocretin receptor type 1 (Homo sapiens), O43613 | OX1R-expressing cells, FRET antagonist read-out | inhibition, % at 6.6 µM | 330,000 compounds, 1.8% hits | AID 485270, 2010; in the data active = inhibition mostly above about 38%, no sharp cut-off; inactive = mostly below about 40%;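 note: 0% = agonist challenge alone and 100% = reference antagonist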
CHO parental Ca: ATP-evoked calcium signal inhibitors, parental CHO, primary screen, counter-screen for OX1R antagonist project, cell-based, fluorescence, Fluo-8 calcium dye; parental CHO-K1, ATP-induced calcium, Fluo-8 fluorescence; inhibition, % at 5.6 µM; 330,000 compounds, 0.63% hits; AID 463079, 2010;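 active = inhibition above that plate's mean sample inhibition plus 3 SD, cut at about 26% in these data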;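 note: 0% = ATP-challenged DMSO wells and 100% = DMSO wells without ATP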
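Test system: untransfected parental CHO cell line. Compound: one dose, 5.6 µM nominal. Detection: intracellular calcium via Fluo-8 no-wash fluorescent dye. Measure: % inhibition. Benchmarks: ATP-challenged DMSO wells low, unchallenged DMSO wells high.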
GPR7 antag: GPR7 receptor antagonists, primary screen, cell-based, fluorescence, single concentration | 290,000 compounds, 1.1% hits | Neuropeptides B/W receptor type 1 (Homo sapiens), P48145 | GPR7-expressing cells, fluorescence antagonist assay | inhibition, % at 4.4 µM | AID 1861, 2009; in the data active = inhibition above about 16%, passing the limit was not always enough;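 note: cells stimulated with the agonist NPW; 0% = agonist with vehicle and 100% = vehicle without agonist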
* marks the source's active call; other numbers are inactive results; . = no result given; ! = not active in a repeat. Hits are enriched below; roughly 3.1% of the tested compounds scored in any of these assays.

SMILES | GalR3 antag | OX1R antag-1 | OX1R antag-2 | CHO parental Ca | GPR7 antag
Cc1cc(C)c(S(=O)(=O)/N=C2/C=C(Sc3ncn[nH]3)C(=O)c3ccccc32)cc1C | -7 | 0 | 63* | -6 | -14
COC(=O)C1=C(C)N(Cc2ccc(C(F)(F)F)cc2)C(=NCc2ccc(C(F)(F)F)cc2)NC1c1ccccc1C(F)(F)F (centres undefined) | -1 | . | . | . | .
O=C(/C=C/c1cc(Br)ccc1O)c1ccco1 | 28* | 9 | 7 | -18 | 13
Brc1ccc(N/N=C(/N=Nc2nn[nH]n2)c2ccccc2)cc1 | -7 | -9 | 47* | -8 | -15
CC(=O)Nc1c([N+](=O)[O-])cc2c3c(cccc13)CC2 | 2 | . | . | . | .
O=C(Cn1cnc2ccccc21)Nc1ccc(SC(F)F)cc1 | 74* | 18 | 30 | 46* | 12
COc1cc(/C=N/NC(=O)CN(CCc2ccccc2)S(=O)(=O)c2ccc(NC(C)=O)cc2)cc(OC)c1OC | 4 | -32 | 6 | -26 | -13
C[C@@H]1CN(S(=O)(=O)C(C)(C)C)[C@H](CCO)/C1=C\CCO | -7 | . | . | . | .
Cc1ccc2cc3c(N)c(C(=O)N4CCOCC4)sc3nc2c1 | -2 | -32 | 34 | -18 | -16
O=C(O)/C=C/c1cn(-c2ccccc2)nc1-c1cc2ccccc2o1 | 1 | 9 | 27 | -1 | -7
O=C(CN1CCOCC1)N1CCN(c2ccc([N+](=O)[O-])cc2)CC1 | -2 | -4 | 75* | -3 | -15
CC(=O)c1sc(Nc2ccccn2)nc1C | -4 | 7 | 73* | -4 | 5
COc1cc2c(cc1N)-c1ccc(N)cc1C2=O | -6 | . | . | . | .
O=C1NC(=O)C2(CCCc3c([N+](=O)[O-])cccc32)N1 (centres undefined) | -3 | . | . | . | .
CCC(C)NCCC(=O)Nc1ccc(Cl)c(S(=O)(=O)Nc2ccc(Cl)cc2)c1 (centres undefined) | -14 | 0 | 12 | -9 | 33*
CCCCN1CC(COc2ccc(OC)cc2)OCCS1(=O)=O (centres undefined) | -6 | . | . | . | .
COc1c([N+](=O)[O-])cc(C(=O)NNC(=O)c2ccc(C)cc2)cc1[N+](=O)[O-] | -6 | -13 | 46* | -18 | -5
ON=C(CCc1ccccc1)c1ccccc1 | -7 | . | . | . | .
CCN1/C(=C/C=C/C=C/c2sc3ccccc3[n+]2CC)Sc2ccccc21 | . | 52* | 38 | 61* | -11
COc1ccc(N=C2NC(=O)S/C2=C\c2ccc(N(C)C)cc2)cc1 | -1 | 36 | 12 | 37* | 4
CCN(CC)c1ccc(/C=C2\C(=O)c3ccc(C(=O)O)cc3C2=O)cc1 | -3 | 87* | 27 | 51* | 7
Cn1cccc1C(=O)OCC(=O)NNC(=O)c1ccc([N+](=O)[O-])cc1 | -3 | 3 | 22 | -1 | .
N#CC1(NC(=O)CN2C(=O)c3ccc([N+](=O)[O-])cc3C2=O)CCCCC1 | -3 | -13 | 53* | -8 | .
O=C(NCc1cccc(Cl)c1)c1ccc(-n2cncn2)c2ccoc12 | -5 | . | . | . | .
COc1ccc(CCNC(=O)CCCOc2ccc(C)cc2)cc1OC | -4 | -17 | 27 | -14 | -1
SMILES | GalR3 antag | OX1R antag-1 | OX1R antag-2 | CHO parental Ca | GPR7 antag
COc1ccc(C(C(=O)NCc2ccccc2)n2c(=O)c(-c3ccco3)nc3ccccc32)cc1 (centres undefined) | -8 | . | . | . | .
O=C1NC[C@@H](CCCCN2C[C@H](Cc3ccc(O)cc3)N(CCc3ccc(O)cc3)C(=O)C2=O)N(CCc2ccccc2)C1=O | -2 | . | . | . | .
CCCn1nc(NS(=O)(=O)c2cccc3nonc23)c2cc3cccc(C)c3nc21 | -7 | -2 | 52* | -23 | -4
O=C(COC(=O)c1ccccc1C(=O)c1ccc(Cl)c([N+](=O)[O-])c1)NC1CCCCCC1 | -4 | 48* | 21 | 39* | 30*
O=C1C(=O)N(CCN2CCOCC2)C(c2ccccn2)/C1=C(/O)c1ccc(F)cc1 (centres undefined) | -2 | -6 | 43* | -4 | 9
CCN(CC1CCCO1)C(=O)CCc1nnc(CCc2ccccc2)o1 (centres undefined) | -5 | . | . | . | .
Nc1ccc(Sc2cnn(-c3ccccc3)c(=O)c2Cl)cc1 | -3 | 1 | 23 | -3 | -4
COc1cccc(-c2cnc(C(O)c3cc(C)c(OC)c(C)c3)[nH]2)c1 (centres undefined) | -1 | . | . | . | .
COc1cc(/C=N/NC(=O)Cc2ccccc2)cc([N+](=O)[O-])c1O | -8 | 0 | 54* | -2 | -15
Cc1ccc(C(=O)N/C(=C/c2ccc(-c3cc(C(F)(F)F)ccc3Cl)o2)C(=O)NCc2cccnc2)cc1 | -3 | 34 | 36* | -15 | -1
O=C(Nc1ncccn1)c1ccc([N+](=O)[O-])cc1[N+](=O)[O-] | -1 | -12 | 73* | 7 | .
COc1ccc(Br)cc1/C=C/C(=O)c1ccc(NC(C)=O)cc1 | -5 | -5 | 58 | -6 | 6
CCn1c(SCC(=O)Nc2sc3c(c2C#N)CCC(C(C)(C)C)C3)nnc1-c1ccco1 (centres undefined) | -4 | -11 | 5 | 1 | -5
Cc1[nH]n(-c2ccccc2)c(=O)c1/C=N/NC(=O)c1ccc(O)cc1O | . | -21 | 37* | -11 | 0
c1ccc2[nH]c(CSc3nc4ccccc4s3)nc2c1 | 5 | 8 | 72* | -21 | -5
O=C(OCCN1C(=O)c2cccc3c(N4CCOCC4)ccc(c23)C1=O)c1ccc(Cl)cc1Cl | 0 | 5 | 10 | 22 | 16
COC(=O)C1=C(C)NC(=S)NC1c1ccc(Br)cc1 (centres undefined) | -6 | . | . | . | .
COc1ccc2cc3[n+](cc2c1OC)CCc1cc2c(cc1-3)OCO2 | 2 | -2 | 55*! | -9 | -4
COC(=O)C1=C(C)N(CC(C)C)C(=S)NC1c1ccc(Cl)cc1 (centres undefined) | -5 | . | . | . | .
O=C(Nc1ncn[nH]1)c1ccc([N+](=O)[O-])cc1[N+](=O)[O-] | 4 | -10 | 53* | -12 | -1
Cn1nc(C(C)(C)C)cc1C(=O)N1CCCCC1c1cc(C(=O)Nc2ccc3c(c2)OCO3)no1 (centres undefined) | -5 | . | . | . | .
COc1cccc(/C=N/NC(=O)C(=O)NCc2ccco2)c1O | -6 | 1 | 41* | -13 | -9
CC(C)C[C@@H](CNCC(=O)[C@H](Cc1ccccc1)NC(=O)c1[nH]cnc1C(=O)N[C@H](CN)CC(C)C)NC(=O)c1nc[nH]c1C(=O)N[C@@H](CC(=O)O)C(=O)O | -5 | . | . | . | .
O=C(Cn1nnc(N2CCCCC2)n1)NN=Cc1ccccc1O | -6 | . | . | . | .
COc1cc(/C=N/NC(=O)Cc2ccccc2)ccc1Oc1ccc([N+](=O)[O-])cc1[N+](=O)[O-] | -4 | -9 | 14 | 29* | -8
Nn1cnnc1N/N=C/c1ccc(F)cc1 | -11 | -3 | 65* | -2 | -17
Nc1nonc1-n1nnc(C(=O)N/N=C/c2cc(Br)cs2)c1-c1ccccc1 | -9 | 1 | 51* | 1 | -15
Cc1cnc([N+](=O)[O-])n1CCOC(=O)NC(=O)c1ccccc1Cl | -3 | 4 | 24 | 5 | 15

High-throughput results from PubChem.
